One block for each compound: values may come before it.
Key:
KDM3A = target: T1, KDM3A (Homo sapiens, UniProt Q9Y4C1); assay: Western blot KDM3A degradation in SW480 cells; assay type: cell-based; settings: SW480 cells, 16 hours
T1 sequence (Q9Y4C1 1-1321): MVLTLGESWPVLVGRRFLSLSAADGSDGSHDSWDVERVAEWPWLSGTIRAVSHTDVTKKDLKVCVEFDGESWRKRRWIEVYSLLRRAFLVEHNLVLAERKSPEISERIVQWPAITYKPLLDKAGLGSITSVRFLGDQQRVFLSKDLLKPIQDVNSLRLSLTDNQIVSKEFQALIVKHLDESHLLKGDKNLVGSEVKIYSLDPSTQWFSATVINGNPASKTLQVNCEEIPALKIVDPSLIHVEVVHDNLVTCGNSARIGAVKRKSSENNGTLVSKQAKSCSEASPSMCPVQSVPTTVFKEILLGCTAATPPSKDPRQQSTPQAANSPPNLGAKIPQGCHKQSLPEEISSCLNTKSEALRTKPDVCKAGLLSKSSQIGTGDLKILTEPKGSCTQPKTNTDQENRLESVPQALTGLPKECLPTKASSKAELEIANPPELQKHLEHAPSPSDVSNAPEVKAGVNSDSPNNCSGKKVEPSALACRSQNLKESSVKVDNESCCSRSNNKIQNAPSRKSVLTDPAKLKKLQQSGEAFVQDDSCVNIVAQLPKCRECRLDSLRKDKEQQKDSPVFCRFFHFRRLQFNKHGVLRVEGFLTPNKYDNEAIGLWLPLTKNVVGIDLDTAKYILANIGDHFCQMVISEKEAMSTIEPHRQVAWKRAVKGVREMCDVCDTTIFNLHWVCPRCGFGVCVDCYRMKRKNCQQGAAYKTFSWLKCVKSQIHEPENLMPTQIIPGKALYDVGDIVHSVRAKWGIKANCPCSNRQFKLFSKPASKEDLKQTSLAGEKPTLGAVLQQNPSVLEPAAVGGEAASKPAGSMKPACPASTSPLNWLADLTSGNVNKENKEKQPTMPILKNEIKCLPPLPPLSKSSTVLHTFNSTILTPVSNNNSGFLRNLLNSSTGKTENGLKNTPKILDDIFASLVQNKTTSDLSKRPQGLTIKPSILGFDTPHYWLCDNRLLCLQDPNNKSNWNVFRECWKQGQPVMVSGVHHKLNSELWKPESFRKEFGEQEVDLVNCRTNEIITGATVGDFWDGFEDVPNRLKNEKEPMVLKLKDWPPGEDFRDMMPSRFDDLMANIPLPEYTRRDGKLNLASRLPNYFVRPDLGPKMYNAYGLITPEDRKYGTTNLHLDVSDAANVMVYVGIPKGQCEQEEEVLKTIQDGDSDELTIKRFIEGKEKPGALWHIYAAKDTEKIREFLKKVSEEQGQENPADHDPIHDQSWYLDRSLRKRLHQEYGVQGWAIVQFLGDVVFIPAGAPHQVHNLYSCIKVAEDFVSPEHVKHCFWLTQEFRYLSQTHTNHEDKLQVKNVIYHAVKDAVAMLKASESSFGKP
How it was run: (§1)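 SW480 cells exposed to test compound for 16 h, then total lysates protein-normalised and run on SDS-PAGE. Semi-dry transfer to PVDF, 1 h block in 5% milk. Primary antibody overnight at 4 °C in 1% milk, secondary 1 h at RT, TBST washes, α-tubulin as loading control. Rescue arms co-treated with MLN4924 (1 μM) or pomalidomide (100 μM). Test compound at 0.1 μM for the KDM3A blot and 1 μM for the KDM3B blot.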

KDM3B = KDM3B (Homo sapiens, UniProt Q7LBC6); assay: Western blot KDM3B degradation in SW480 cells; assay type: cell-based; settings: SW480 cells, 16 hours
How it was run: as §1

[1] = system: 293T cells expressing a TCF-responsive luciferase reporter (293T-TCF-Luc); assay: Wnt luciferase reporter assay; assay type: cell-based; settings: Homo sapiens, HEK-293T, 16 h, read-out: IC50 (293T-TCF-Luc)
How it was run: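 293T cells stably transduced with a lentiviral TCF/LEF–luciferase reporter and selected in puromycin ([…], 4 days). Seeded at 100 000 cells/well and dosed with test compound on attachment. Wnt signalling stimulated with 20 mM LiCl 4 h later. Lysates taken at 16 h; Bright-Glo luminescence normalised to total protein.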

ALDH^high-HCP-1 CSCs = assay: Tumor sphere formation assay HCP-1; assay type: cell-based, human; settings: 2 weeks
How it was run: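 Trypsinised cells passed through a 40 μm strainer and stained with ALDEFLUOR. ALDHHigh cells sorted by FACS, with DEAB-treated cells as gating control. Plated at 1000 cells/well on ultra-low attachment in serum-free MEBM containing 2% B27, 20 ng mL−1 EGF, 10 ng mL−1 FGF, 1 ng mL−1 hydrocortisone, 5 μg mL−1 insulin and 100 μM β-mercaptoethanol. Dosed 1 h after plating; medium renewed at 1 week. Spheres >40 μm counted at 2 weeks for ED50.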

CSC growth = settings: most cell-based assays ref 16,17; cited from earlier work
[2] = Hepatic metabolism S9 fraction incubation, human; settings: 0.1 μM, plus glutathione, UDPGA, PAPS, 37 °C
[3] = Hepatic metabolism S9 fraction incubation, rat; settings: 0.1 μM, plus glutathione, UDPGA, PAPS, 37 °C
[4] = system: KDM4 family proteins (KDM4A, KDM4B and KDM4C); assay: Western blot KDM4 family proteins in SW480 cells; assay type: cell-based, human
How it was run: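 Lysates from compound-treated SW480 cells normalised for total protein and resolved by SDS-PAGE. Semi-dry transfer to PVDF, 1 h block in 5% milk. Overnight incubation at 4 °C with anti-KDM4A, -KDM4B or -KDM4C antibody in 1% milk, secondary 1 h at RT, TBST washes, α-tubulin as loading control.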

CRL-1790 cells = assay: CCK-8 based toxicity assay; assay type: cell-based, human
How it was run: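 Non-malignant human colon epithelial CRL-1790 cells grown in EMEM with 10% FBS and 1% pen–strep at 37 °C and 5% CO2. Seeded at 3 × 10^3 cells/well in 96-well plates, then exposed to test compound. Viability read by CCK-8 at 48 h as OD 450 nm. TD50 derived from the dose–response.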

[5] = system: Wnt target genes in SW480 cells; assay: RT-qPCR of Wnt target gene expression in SW480; assay type: cell-based, human
How it was run: (§2)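 Cells in 6-well plates exposed to test compound for 16 h. Total RNA extracted; 1 μg reverse-transcribed with M-MuLV and random hexamers. SYBR Green qPCR for the named genes, quantified by 2ΔΔct against tubulin. Mean ± SD; unpaired two-tailed Student's t-test.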

[6] = system: Wnt target genes in HCP-1 cells; assay: RT-qPCR of Wnt target gene expression in HCP-1; assay type: cell-based, human
How it was run: as §2

SW480 cells = assay: Clonogenic assay SW480; assay type: cell-based, human; settings: SW480, 2 weeks
How it was run: (§3)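 Cells kept in DMEM with 10% FBS and 1% pen–strep, seeded at 500 cells/well and dosed with test compound once attached. Medium refreshed every 3 days for 2 weeks. Colonies stained with 0.5% crystal violet and photographed. ED50 obtained by image analysis.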

HCP-1 cells = assay: Clonogenic assay HCP-1; assay type: cell-based, human; settings: HCP-1, 2 weeks
How it was run: as §3

Chain of KDM3B (Q7LBC6 whole entry): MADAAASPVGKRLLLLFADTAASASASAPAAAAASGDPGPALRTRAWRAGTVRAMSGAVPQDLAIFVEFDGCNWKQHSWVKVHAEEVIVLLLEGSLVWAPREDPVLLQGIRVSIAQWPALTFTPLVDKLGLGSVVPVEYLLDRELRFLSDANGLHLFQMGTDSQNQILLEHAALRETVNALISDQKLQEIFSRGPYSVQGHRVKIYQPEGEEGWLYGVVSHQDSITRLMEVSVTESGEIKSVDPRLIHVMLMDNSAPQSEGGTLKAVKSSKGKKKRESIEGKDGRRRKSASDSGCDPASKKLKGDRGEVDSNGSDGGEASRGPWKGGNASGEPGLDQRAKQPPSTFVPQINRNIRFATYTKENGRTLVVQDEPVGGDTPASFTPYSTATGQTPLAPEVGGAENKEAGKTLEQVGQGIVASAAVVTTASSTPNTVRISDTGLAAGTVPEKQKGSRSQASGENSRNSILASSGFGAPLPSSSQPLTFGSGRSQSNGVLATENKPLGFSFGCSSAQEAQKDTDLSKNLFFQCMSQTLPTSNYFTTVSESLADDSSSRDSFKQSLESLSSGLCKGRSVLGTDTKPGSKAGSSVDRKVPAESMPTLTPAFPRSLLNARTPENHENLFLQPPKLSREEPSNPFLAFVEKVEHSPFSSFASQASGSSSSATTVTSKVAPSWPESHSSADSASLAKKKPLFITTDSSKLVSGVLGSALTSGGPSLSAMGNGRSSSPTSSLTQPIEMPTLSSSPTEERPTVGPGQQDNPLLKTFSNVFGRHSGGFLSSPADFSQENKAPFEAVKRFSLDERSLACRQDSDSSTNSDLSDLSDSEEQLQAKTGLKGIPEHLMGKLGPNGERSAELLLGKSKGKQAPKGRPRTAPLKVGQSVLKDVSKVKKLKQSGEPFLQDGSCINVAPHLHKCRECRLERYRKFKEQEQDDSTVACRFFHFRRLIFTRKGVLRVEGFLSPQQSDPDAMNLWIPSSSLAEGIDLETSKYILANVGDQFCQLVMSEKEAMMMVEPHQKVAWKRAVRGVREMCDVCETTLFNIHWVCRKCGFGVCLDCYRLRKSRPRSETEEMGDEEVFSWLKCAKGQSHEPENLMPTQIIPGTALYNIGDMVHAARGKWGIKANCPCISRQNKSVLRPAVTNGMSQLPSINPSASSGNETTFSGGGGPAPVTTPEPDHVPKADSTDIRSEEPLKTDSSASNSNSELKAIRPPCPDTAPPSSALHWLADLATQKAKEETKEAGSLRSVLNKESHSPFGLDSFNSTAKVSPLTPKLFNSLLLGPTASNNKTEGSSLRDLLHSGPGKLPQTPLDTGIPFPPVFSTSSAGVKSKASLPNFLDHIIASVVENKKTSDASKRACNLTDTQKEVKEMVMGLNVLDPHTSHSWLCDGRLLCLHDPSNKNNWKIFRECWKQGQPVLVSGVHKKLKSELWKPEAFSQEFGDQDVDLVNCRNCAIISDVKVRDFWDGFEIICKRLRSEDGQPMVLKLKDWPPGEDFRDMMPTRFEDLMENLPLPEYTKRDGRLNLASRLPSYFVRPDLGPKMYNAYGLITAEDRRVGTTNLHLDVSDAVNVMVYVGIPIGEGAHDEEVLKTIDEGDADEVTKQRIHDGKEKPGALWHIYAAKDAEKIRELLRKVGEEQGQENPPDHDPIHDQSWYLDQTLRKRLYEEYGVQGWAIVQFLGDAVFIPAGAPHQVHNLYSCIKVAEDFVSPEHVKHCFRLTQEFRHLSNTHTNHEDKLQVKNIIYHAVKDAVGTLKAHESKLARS

SMILES: O=C1CCC(N2C(=O)c3cccc(NCCOCCOCCOCCOCCOCCNC(=O)c4ccc(O)c5ncccc45)c3C2=O)C(=O)N1 (stereo not drawn) [Compound 5, N-(17-((2-(2,6-Dioxopiperidin-3-yl)-1,3-dioxoisoindolin-4-yl)amino)-3,6,9,12,15-pentaoxaheptadecyl)-8-hydroxyquinoline-5-carboxamide]
KDM3A degradation (western blot) (KDM3A): little effect in degrading KDM3A and KDM3B | KDM3B degradation (western blot) (KDM3B): little effect in degrading KDM3A and KDM3B

SMILES: O=C1CCC(N2C(=O)c3cccc(NCCOCCOCCOCCNC(=O)c4ccc(O)c5ncccc45)c3C2=O)C(=O)N1 (stereo not drawn) [Compound 3, N-(2-(2-(2-(2-((2-(2,6-Dioxopiperidin-3-yl)-1,3-dioxoisoindolin-4-yl)amino)ethoxy)ethoxy)ethoxy)ethyl)-8-hydroxyquinoline-5-carboxamide]
KDM3A degradation (western blot) (KDM3A): little effect in degrading KDM3A and KDM3B | KDM3B degradation (western blot) (KDM3B): little effect in degrading KDM3A and KDM3B

SMILES: O=C(O)c1ccc(O)c2ncccc12 [IOX1, 8-Hydroxyquinoline-5-carboxylic acid, reference compound]
IC50 [1]: 48.6 µM | KDM3A degradation (western blot) (KDM3A): did not induce KDM3A and KDM3B degradation | KDM3B degradation (western blot) (KDM3B): did not induce KDM3A and KDM3B degradation | ED50 HCP-1 (tumor sphere formation) (ALDH^high-HCP-1 CSCs): 10.1 µM | effective concentrations for suppressing CSC growth (CSC growth): 20 to 50 µM

half-life at 0.1 μM ([2]; human, s9, t 1/2 Human (liver, S9)): > 2 h
SMILES: CC(C)NCC(O)COc1cccc2ccccc12 (stereo not drawn) [Propranolol, reference compound]

CLint Rat (liver, S9) [3]: 6.8 µL/min/mg | CLint Human (liver, S9) [2]: 37.5 µL/min/mg
SMILES: O=C(O)Cc1ccccc1Nc1c(Cl)cccc1Cl [Diclofenac, reference compound]

SMILES: O=C1CCC(N2C(=O)c3cccc(NCCOCCOCCOCCOCCOCCOCCNC(=O)c4ccc(O)c5ncccc45)c3C2=O)C(=O)N1 (stereo not drawn) [Compound 6, N-(20-((2-(2,6-Dioxopiperidin-3-yl)-1,3-dioxoisoindolin-4-yl)amino)-3,6,9,12,15,18-hexaoxaicosyl)-8-hydroxyquinoline-5-carboxamide]
KDM3A degradation (western blot) (KDM3A): limited ability to degrade KDM3A and KDM3B | KDM3B degradation (western blot) (KDM3B): limited ability to degrade KDM3A and KDM3B | effect on KDM4 family proteins [4]: not dramatically affected | cell growth of CRL-1790 (CRL-1790 cells; 60 μM, two-day treatment): not dramatically affected | TD50 CRL-1790 (CRL-1790 cells; CCK8 assay, 48 h post drug treatment): 400.3 µM | suppression of Wnt target gene expression (AXIN2, DKK1, CCND1) ([5]; SW480, 50 μM, 16-hour treatment, in most cases): ≥ 50% | expression of colorectal CSC signature genes (ASCL2, RNF43, ZNRF3, LGR5) ([5]; SW480, 16 hours): strongly inhibited | suppression of Wnt target gene expression (AXIN2, DKK1, CCND1) ([6]; HCP-1, 50 μM, 16-hour treatment, in most cases): ≥ 50% | expression of colorectal CSC signature genes (ASCL2, RNF43, ZNRF3, LGR5) ([6]; HCP-1, 16 hours): strongly inhibited | colony formation (SW480 cells): potently inhibited the colony formation | colony formation (HCP-1 cells): potently inhibited the colony formation | ED50 HCP-1 (tumor sphere formation) (ALDH^high-HCP-1 CSCs): 0.51 µM

From publication PMC11393732 (RSC Medicinal Chemistry, 2024)
